ChEMBL document CHEMBL1123113, “"Reverse" and "symmetrical" analogues of actinomycin D: metabolic activation and in vitro and in vivo tumor growth inhibitory activities” (J Med Chem, 1985)

Experiments:
[1] = IC50 DNA/IC50 RNA ratio of the compound; format: functional
In short: (§1)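 P388 cells were exposed for 1 h. IC50 (µM) was taken as 50% reduction of methyl-[3H]thymidine (DNA) or 2-[14C]uridine (RNA) incorporation into acid-precipitable material. The ratio is IC50 DNA divided by IC50 RNA.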

[2] = Minimum tolerated dose is the lethal dose for 10% normal mice for deaths during 21 days; format: ADME, organism-based; conditions: mouse, in vivo
In short: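 Tumor-free male BDF1 mice (18–22 g) received a broad dose range ip in 5% dimethyl sulfoxide-saline on days 1, 5 and 9. Deaths were recorded over 21 days. The LD10 (dose killing 10% of animals) was calculated from a plot of log-dose vs. percent mortality.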

[3] = test system: P388; experiment: Inhibition of DNA synthesis was measured as the concentration required to cause 50% reduction (in 1h) in methyl [3H]thymidine incorporation into acid precipitable material using P388 cells; format: functional, cell-based; conditions: Mus musculus; in short: as §1
[4] = test system: P388; experiment: Inhibition of RNA synthesis was measured as the concentration required to cause 50% reduction (in 1h) in 2-[14C]uridine incorporation into acid precipitable material using P388 cells; format: functional, cell-based; conditions: Mus musculus, P388, 1 h
[5] = Therapeutic index (MTD/MED) value of the compound; conditions: read-out: TI
[6] = species on record: Rattus norvegicus; experiment: (§2) Compound tested for NADPH oxidation in rat hepatic mycrosomal incubation; format: functional
In short: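 Phenobarbital-induced rat liver microsomes (300 µg), 37 °C, no epinephrine; NADPH 0.4 mM added to sample cuvette only. A340 followed; % oxidation = (1 − A340/A'340)×100 vs cuvette not activated by microsomes; % stimulation = (drug rate − basal rate)/basal rate ×100. Drugs in 150 mM KCl-50 mM Tris pH 7.4; triplicate analyses, mean ± standard error.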

[7] = species on record: Rattus norvegicus; experiment: (§3) Compound tested for adrenochrome formation in rat hepatic mycrosomal incubation; format: functional
In short: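 Superoxide read as adrenochrome from epinephrine (in 0.01 N HCl) with phenobarbital-induced rat liver microsomes (300 µg) at 37 °C; NADPH 0.4 mM added to sample cuvette after 1 min. Rate at 480 nm (ε 4.02 mM-1 cm-1); drug ≤100 µM in 150 mM KCl-50 mM Tris pH 7.4; % stimulation over basal rate; triplicate, mean ± standard error.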

[8] = test system: CCRF-CEM; experiment: Inhibitory dose required for the inhibition of human lymphoblastic leukemia cells(CCRF-CEM); format: functional; conditions: read-out: ID50 (the source's name)
[9] = test system: Mus musculus; experiment: Antitumor activity against P388 leukemia cells in terms of percentage increase in life span in mice at an optimal dose of 1200 ug/kg administered ip; format: functional
[10] = test system: Mus musculus; experiment: Antitumor activity against B16 melanoma in terms of percentage increase in life span in mice at an optimal dose of 1200 ug/kg administered ip; format: functional
[11] = species on record: Mus musculus; experiment: Dose providing an increase in the life span of 45% over control in P388 tumor bearing mice; format: functional; conditions: read-out: MED
In short: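 MED is the ip dose in mg/kg, given on days 1, 5 and 9 starting 1 day after implantation, that gives a 45% increase in life span over control in P388-bearing mice. It was derived from plotted log-dose response data.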

[12] = test system: Mus musculus; experiment: Antitumor activity against P388 leukemia cells in terms of median survival time of mice at an optimal dose of 1200 ug/kg administered ip; format: functional
[13] = test system: Mus musculus; experiment: Antitumor activity against B16 melanoma in terms of median survival time of mice at an optimal dose of 1200 ug/kg administered ip; format: functional
[14] = test system: Mus musculus; experiment: In vivo antitumor activity was determined against P388 leukemia mice as number of mice survived after administration of 1200 ug/Kg dose of compound; Value represented as no of survivors/ treated = 0/8; format: functional
[15] = test system: Mus musculus; experiment: In vivo antitumor activity was determined against B16 melanoma mice as number of mice survived after administration of 1200 ug/Kg dose of compound; Value represented as no of survivors/ treated = 1/9; format: functional
[16] = species on record: Rattus norvegicus; experiment: as §2; format: functional; remark: listed apart in the source
In short: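 Phenobarbital-induced male Sprague-Dawley rat liver microsomes were placed in both cuvettes, without epinephrine. NADPH 0.4 mM was added to the sample side only, and absorbance was read at 340 nm. Percent stimulation = (drug rate − basal)/basal × 100. Values are the average ± standard errors of triplicates.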

[17] = species on record: Rattus norvegicus; experiment: as §3; format: functional; remark: listed apart in the source
In short: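 Adrenochrome assay for superoxide: epinephrine in 0.01 N HCl plus 300 µg of phenobarbital-induced rat liver microsomes at 37 °C. NADPH 0.4 mM was added to the sample side 1 min later, and the rate was read at 480 nm (ε 4.02 mM−1 cm−1). Drugs were at ≤100 µM, made in 150 mM KCl–50 mM Tris, pH 7.4. Percent stimulation is over basal rate, in triplicate.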

Q: For Cc1c2oc3c(C)ccc(C(=O)N[C@@H]4C(=O)N[C@H](C(C)C)C(=O)N5CCC[C@@H]5C(=O)NCC(=O)N[C@@H](C(C)C)C(=O)O[C@@H]4C)c3nc-2c(C(=O)N[C@H]2C(=O)N[C@@H](C(C)C)C(=O)N3CCC[C@H]3C(=O)NCC(=O)N[C@H](C(C)C)C(=O)O[C@H]2C)c(N)c1=O, which Ratio [1] is on record?
A: 22.4

Q: Which MTD at 504 h [2] does the source give for Cc1c2oc3c(C)c4oc(-c5ccccc5)nc4c(C(=O)N[C@@H]4C(=O)N[C@H](C(C)C)C(=O)N5CCC[C@H]5C(=O)N(C)CC(=O)N(C)[C@@H](C(C)C)C(=O)O[C@@H]4C)c3nc-2c(C(=O)N[C@@H]2C(=O)N[C@H](C(C)C)C(=O)N3CCC[C@H]3C(=O)N(C)CC(=O)N(C)[C@@H](C(C)C)C(=O)O[C@@H]2C)cc1=O here?
A: 2 mg/kg

Q: And the IC50 [3]?
A: 5.7 µM

Q: And the IC50 [4]?
A: 3.2 µM

Q: What about the selectivity ratio [5] of the same compound?
A: 10

Q: For Cc1c2oc3c(C)c(O)c(N)c(C(=O)N[C@H]4C(=O)N[C@@H](C(C)C)C(=O)N5CCC[C@H]5C(=O)N(C)CC(=O)N(C)[C@H](C(C)C)C(=O)O[C@H]4C)c3nc-2c(C(=O)N[C@@H]2C(=O)N[C@H](C(C)C)C(=O)N3CCC[C@@H]3C(=O)N(C)CC(=O)N(C)[C@@H](C(C)C)C(=O)O[C@@H]2C)c(N)c1=O, which Ratio [1] is on record?
A: 0.97

Q: What does the source list for Cc1c2oc3c(C)c(O)c(N)c(C(=O)N[C@@H]4C(=O)N[C@H](C(C)C)C(=O)N5CCC[C@H]5C(=O)N(C)CC(=O)N(C)[C@@H](C(C)C)C(=O)O[C@@H]4C)c3nc-2c(C(=O)N[C@@H]2C(=O)N[C@H](C(C)C)C(=O)N3CCC[C@H]3C(=O)N(C)CC(=O)N(C)[C@@H](C(C)C)C(=O)O[C@@H]2C)c(N)c1=O?
A: MTD at 504 h [2]: 2.4 mg/kg; IC50 [3]: 1.11 µM; IC50 [4]: 1.15 µM; selectivity ratio [5]: 96

Q: With CCN(CC)C(=O)c1c2nc3c(C(=O)N(CC)CC)c(N)c(O)c(C)c3oc-2c(C)c(=O)c1N as the compound, how does the NADPH oxidation [6] read?
A: 8.9 nM min-1 (mg of protein)-1

Q: And the adrenochrome formation [7]?
A: 2.13 nM min-1 (mg of protein)-1

Q: With Cc1c2oc3c(C)c4oc(-c5ccccc5)nc4c(C(=O)N[C@H]4C(=O)N[C@@H](C(C)C)C(=O)N5CCC[C@H]5C(=O)NCC(=O)N(C)[C@H](C(C)C)C(=O)O[C@H]4C)c3nc-2c(C(=O)N[C@@H]2C(=O)N[C@H](C(C)C)C(=O)N3CCC[C@@H]3C(=O)NCC(=O)N[C@@H](C(C)C)C(=O)O[C@@H]2C)cc1=O as the compound, how does the Ratio [1] read?
A: 1.78

Q: With Cc1c2oc3c(C)c4oc(-c5ccccc5)nc4c(C(=O)N[C@H]4C(=O)N[C@@H](C(C)C)C(=O)N5CCC[C@H]5C(=O)N(C)CC(=O)N(C)[C@H](C(C)C)C(=O)O[C@H]4C)c3nc-2c(C(=O)N[C@@H]2C(=O)N[C@H](C(C)C)C(=O)N3CCC[C@@H]3C(=O)N(C)CC(=O)N(C)[C@@H](C(C)C)C(=O)O[C@@H]2C)c(N)c1=O as the compound, how does the Ratio [1] read?
A: 11.4

Q: With Cc1c2oc3c(C)c(O)c(N)c(C(=O)N[C@@H]4C(=O)N[C@H](C(C)C)C(=O)N5CCC[C@H]5C(=O)N(C)CC(=O)N(C)[C@@H](C(C)C)C(=O)O[C@@H]4C)c3nc-2c(C(=O)N[C@@H]2C(=O)N[C@H](C(C)C)C(=O)N3CCC[C@H]3C(=O)N(C)CC(=O)N(C)[C@@H](C(C)C)C(=O)O[C@@H]2C)cc1=O as the compound, how does the IC50 [8] read?
A: 1 µM

Q: And the ILS at 1.2 mg/kg [9]?
A: 136%

Q: And the ILS at 1.2 mg/kg [10]?
A: 52%

Q: What about the minimal effective dose [11] of the same compound?
A: 0.275 mg/kg

Q: What about the MST [12] of the same compound?
A: 26 days

Q: And the MST [13]?
A: 44 days

Q: What about the Survivors [14] of the same compound?
A: 0

Q: What about the Survivors [15] of the same compound?
A: 1

Q: What about the NADPH oxidation [16] of the same compound?
A: 29.9 nM min-1 (mg of protein)-1

Q: And the adrenochrome formation [17]?
A: 7.29 nM min-1 (mg of protein)-1
